In ChEMBL document CHEMBL4715780, “Biological evaluation of tetracationic compounds based on two 1,4-diazabicyclo[2.2.2]octane moieties connected by different linkers” (Bioorg Med Chem, 2016):

Assays:
Staphylococcus aureus [1] = assay: Antibacterial activity against […] Staphylococcus aureus ATCC 25923 assessed as concentration required to inhibit visible growth by CLSI protocol based serial microdilution method; assay type: functional
Staphylococcus aureus [2] = assay: Antibacterial activity against […] Staphylococcus aureus ATCC 25923 assessed as bacterial growth inhibition by CLSI protocol based serial microdilution method; assay type: functional
Enterococcus faecalis [3] = assay: Antibacterial activity against Enterococcus faecalis ATCC 51299 assessed as concentration required to inhibit visible growth by CLSI protocol based serial microdilution method; assay type: functional
Enterococcus faecalis [4] = assay: Antibacterial activity against Enterococcus faecalis ATCC 51299 assessed as bacterial growth inhibition by CLSI protocol based serial microdilution method; assay type: functional
Pseudomonas aeruginosa [5] = assay: Antibacterial activity against Pseudomonas aeruginosa ATCC 9027 assessed as concentration required to inhibit visible growth by CLSI protocol based serial microdilution method; assay type: functional
Pseudomonas aeruginosa [6] = assay: Antibacterial activity against Pseudomonas aeruginosa ATCC 9027 assessed as bacterial growth inhibition by CLSI protocol based serial microdilution method; assay type: functional
Escherichia coli [7] = assay: Antibacterial activity against Escherichia coli ATCC 25922 assessed as concentration required to inhibit visible growth by CLSI protocol based serial microdilution method; assay type: functional
Escherichia coli [8] = assay: Antibacterial activity against Escherichia coli ATCC 25922 assessed as bacterial growth inhibition by CLSI protocol based serial microdilution method; assay type: functional
Salmonella typhimurium [9] = assay: Antibacterial activity against Salmonella enterica ATCC 14028 assessed as concentration required to inhibit visible growth by CLSI protocol based serial microdilution method; assay type: functional, Salmonella enterica subsp. enterica serovar Typhimurium
Salmonella typhimurium [10] = assay: Antibacterial activity against Salmonella enterica ATCC 14028 assessed as bacterial growth inhibition by CLSI protocol based serial microdilution method; assay type: functional, Salmonella enterica subsp. enterica serovar Typhimurium
Citrobacter freundii [11] = assay: Antibacterial activity against Citrobacter freundii ATCC 8090 assessed as concentration required to inhibit visible growth by CLSI protocol based serial microdilution method; assay type: functional
Citrobacter freundii [12] = assay: Antibacterial activity against Citrobacter freundii ATCC 8090 assessed as bacterial growth inhibition by CLSI protocol based serial microdilution method; assay type: functional
Proteus vulgaris [13] = assay: Antibacterial activity against Proteus vulgaris ATCC 6380 assessed as concentration required to inhibit visible growth by CLSI protocol based serial microdilution method; assay type: functional
Proteus vulgaris [14] = assay: Antibacterial activity against Proteus vulgaris ATCC 6380 assessed as bacterial growth inhibition by CLSI protocol based serial microdilution method; assay type: functional
Candida albicans [15] = assay: Antifungal activity against Candida albicans CEMTC 34 assessed as concentration required to inhibit visible growth by CLSI protocol based serial microdilution method; assay type: functional
Outline: (§1)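 Candida albicans grown in Sabouraud dextrose broth with two-fold serial compound dilutions from water stocks; final inoculum about 5 × 10⁵ CFU/mL. Incubated at 37 °C with orbital shaking (580 rpm). MIC is the lowest concentration preventing growth, by absorbance at 595 nm. MFC is the lowest concentration with no visible growth. Duplicates in two separate experiments.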

Candida albicans [16] = assay: Antifungal activity against Candida albicans CEMTC 34 assessed as fungal growth inhibition by CLSI protocol based serial microdilution method; assay type: functional; outline: as §1
[17] = Cytotoxicity against human MCF7 cells assessed as reduction in cell viability measured after 24 hrs by MTT assay; assay type: cell-based
Outline: (§2)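 HEK293T or MCF-7 cells in IMDM with 10% FBS, seeded at 20,000 per well and grown overnight. Compounds at […] in fresh medium for 24 h at 37 °C, 5% CO₂. MTT then added for 4 h, precipitate dissolved overnight in SDS-HCl, absorbance read at 570 nm. Viability expressed relative to untreated cells, giving CC₅₀. Duplicate wells, at least two independent repeats.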

[18] = Cytotoxicity against HEK293T cells assessed as reduction in cell viability measured after 24 hrs by MTT assay; assay type: cell-based, HEK-293T; conditions: human; outline: as §2
[19] = Selectivity index, ratio of CC50 for HEK293T cells assessed as reduction in cell viability measured after 24 hrs by MTT assay to MIC for Staphylococcus aureus ATCC 25923 assessed as bacterial growth inhibition by CLSI protocol based serial microdilution method; assay type: toxicity; conditions: human, read-out: Selectivity Index
[20] = Selectivity index, ratio of CC50 for HEK293T cells assessed as reduction in cell viability measured after 24 hrs by MTT assay to MIC for Enterococcus faecalis ATCC 51299 assessed as bacterial growth inhibition by CLSI protocol based serial microdilution method; assay type: toxicity; conditions: human, read-out: Selectivity Index
[21] = Selectivity index, ratio of CC50 for HEK293T cells assessed as reduction in cell viability measured after 24 hrs by MTT assay to MIC for Pseudomonas aeruginosa ATCC 9027 assessed as bacterial growth inhibition by CLSI protocol based serial microdilution method; assay type: toxicity; conditions: human, read-out: Selectivity Index
[22] = Selectivity index, ratio of CC50 for HEK293T cells assessed as reduction in cell viability measured after 24 hrs by MTT assay to MIC for Escherichia coli ATCC 25922 assessed as bacterial growth inhibition by CLSI protocol based serial microdilution method; assay type: toxicity; conditions: human, read-out: Selectivity Index
[23] = Selectivity index, ratio of CC50 for HEK293T cells assessed as reduction in cell viability measured after 24 hrs by MTT assay to MIC for Citrobacter freundii ATCC 8090 assessed as bacterial growth inhibition by CLSI protocol based serial microdilution method; assay type: toxicity; conditions: human, read-out: Selectivity Index
[24] = Selectivity index, ratio of CC50 for HEK293T cells assessed as reduction in cell viability measured after 24 hrs by MTT assay to MIC for Proteus vulgaris ATCC 6380 assessed as bacterial growth inhibition by CLSI protocol based serial microdilution method; assay type: toxicity; conditions: human, read-out: Selectivity Index
[25] = Selectivity index, ratio of CC50 for HEK293T cells assessed as reduction in cell viability measured after 24 hrs by MTT assay to MIC for Candida albicans CEMTC 34 assessed as bacterial growth inhibition by CLSI protocol based serial microdilution method; assay type: toxicity; conditions: human, read-out: Selectivity Index
Outline: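 SI = CC₅₀ (HEK293T) / MIC. HEK293T cells were seeded at 20,000/well overnight, then exposed to 10–250 µg/mL in IMDM with 10% FBS for 24 h. MTT was added for 4 h, solubilised with SDS-HCl, and read at 570 nm; duplicates, ≥2 independent runs. MIC came from two-fold dilutions in Sabouraud dextrose broth at ~5 × 10⁵ CFU/mL, 37 °C with shaking, read at 595 nm, in duplicate.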

Influenza A virus = assay: Antiviral activity against Influenza A virus (A/Puerto Rico/8/34 (H1N1) infected in MDCK cells assessed as decrease in viral titer preincubated for 1 hr followed by viral infection and cultivated for 48 hrs followed by supernatant transferred to chicken erythrocyte for 1 hr followed by measuring ability to cause positive hemagglutination; assay type: functional, organism-based; conditions: A/Puerto Rico/8/1934(H1N1)
Outline: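 MDCK monolayers in MEM were pre-incubated with compound for 1 h at 37 °C, then infected with 10-fold virus dilutions (10⁻¹–10⁻⁶) and held 48 h at 37 °C, 5% CO₂. Supernatant was mixed with an equal volume of 1% chicken erythrocytes, 60 min at room temperature. Titre was taken from the highest dilution giving full agglutination (log₁₀ EID₅₀). Triplicate per concentration.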

[26] = Cytotoxicity against MDCK cells assessed as cell death incubated for 48 hrs by MTT assay; assay type: cell-based, Canis lupus familiaris; conditions: dog
[27] = Selectivity index, ratio of CC50 for MDCK cells to EC50 for Influenza A virus (A/Puerto Rico/8/34 (H1N1)) infected in MDCK cells; assay type: toxicity, cell-based; conditions: dog, read-out: Ratio CC50/EC50
Outline: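 Ratio of CC₅₀ to EC₅₀, both in MDCK cells, with cytotoxicity run in parallel with the antiviral assay. EC₅₀ is the concentration halving virus production (0.3 log₁₀ EID₅₀ titre drop). It was obtained after 1 h compound pre-incubation, infection, 48 h at 37 °C, and hemagglutination read-out with 1% chicken erythrocytes.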

[28] = Selectivity index, ratio of CC50 for HEK293T cells assessed as reduction in cell viability measured after 24 hrs by MTT assay to MIC for Salmonella enterica ATCC 14028 assessed as bacterial growth inhibition by CLSI protocol based serial microdilution method; assay type: toxicity; conditions: human, read-out: Selectivity Index

Row | Compound | MBC (Staphylococcus aureus [1]) [µg/mL] | MIC (Staphylococcus aureus [2]) [µg/mL] | MBC (Enterococcus faecalis [3]) [µg/mL] | MIC (Enterococcus faecalis [4]) [µg/mL] | MBC (Pseudomonas aeruginosa [5]) [µg/mL] | MIC (Pseudomonas aeruginosa [6]) [µg/mL] | MBC (Escherichia coli [7]) [µg/mL] | MIC (Escherichia coli [8]) [µg/mL] | MBC (Salmonella typhimurium [9]) [µg/mL] | MIC (Salmonella typhimurium [10]) [µg/mL] | MBC (Citrobacter freundii [11]) [µg/mL] | MIC (Citrobacter freundii [12]) [µg/mL] | MBC (Proteus vulgaris [13]) [µg/mL] | MIC (Proteus vulgaris [14]) [µg/mL] | MFC (Candida albicans [15]) [µg/mL] | MIC (Candida albicans [16]) [µg/mL] | CC50 at 24 h [17] [µg/mL] | CC50 at 24 h [18] [µg/mL] | selectivity ratio at 24 h [19] | selectivity ratio at 24 h [20] | other results
1 | CCCCCCCCCCCC[N+]12CC[N+](CCCC[N+]34CC[N+](CCCCCCCCCCCC)(CC3)CC4)(CC1)CC2 | 1.2 | 0.6 | 1.6 | 1.6 | 3.1 | 1.6 | 3.1 | 1.6 | 3.1 | 1.6 | 1.6 | 1.6 | > 100 | 25 | 6.3 | 6.3 | 4 | 4 | 7 | 3 | selectivity ratio at 24 h [21]: 3; selectivity ratio at 24 h [22]: 3; selectivity ratio at 24 h [23]: 3; selectivity ratio at 24 h [24]: < 1; selectivity ratio at 24 h [25]: < 1; EC50 (Influenza A virus): > 3 µg/mL; CC50 at 48 h [26]: 6.8 µg/mL; selectivity ratio [27]: < 2; selectivity ratio at 24 h [28]: 3
2 | CCCCCCCCCCCC[N+]12CC[N+](CC#CC[N+]34CC[N+](CCCCCCCCCCCC)(CC3)CC4)(CC1)CC2 | 3.1 | 1.6 | 3.1 | 1.6 | 12.5 | 3.1 | 12.5 | 63 | 12.5 | 6.3 | 12 | 6.3 | > 100 | 100 | 12.5 | 12.5 | 23 | 22 | 14 | 14 | selectivity ratio at 24 h [21]: 7; selectivity ratio at 24 h [22]: 4; selectivity ratio at 24 h [23]: 4; selectivity ratio at 24 h [24]: < 1; selectivity ratio at 24 h [25]: 2; EC50 (Influenza A virus): > 3 µg/mL; CC50 at 48 h [26]: 4 µg/mL; selectivity ratio [27]: < 1; selectivity ratio at 24 h [28]: 4
